This data set can be described thus: Toxicity liver stage against HepG2, at 10uM. The class given is cell-based. Details: test concentration 10 uM, cell line HepG2-A16-CD81EGFP. Conditions: human, HepG2-A16-CD81EGFP cells; read-out: INHIBITION
Summed up: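 Uninfected HepG2-A16-CD81EGFP cells, 3 × 10^3 per well, 1536-well, plated on prespotted compound at 10 μM final, parasite-free screening media added to match infected plates; puromycin 10 μM positive, DMSO 0.5% negative; run in parallel with 48 h PbLuc assay at 37 °C, 5% CO2; viability by CellTiter-Glo luminescence, normalized to controls.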
As for `COc1ccc2cnn(CC(=O)NC3CCCCC3)c(=O)c2c1OC`, the cytotoxicity at 10 µM was -2.49%.

Take `Cc1cnc(N2C(=O)CSC2c2ccc(F)cc2)s1` (stereo not drawn): the cytotoxicity at 10 µM was -2.92%.

For the compound `NC(=O)c1c(-c2ccc(Cl)cc2Cl)csc1NC(=O)CCC(=O)O`, the cytotoxicity at 10 µM was 8.32%.

As to `CNc1[nH]nc(N)c1C(=O)Nc1ccc(OC)cc1`, the cytotoxicity at 10 µM was 14.8%.

On to `Cc1ccc(C2CN(C(=O)c3ccn(C)c(=O)c3)CCO2)nc1` (stereo not drawn), for which the cytotoxicity at 10 µM was -17%.

Take `O=C(c1cccnc1)N1CCCC(c2ncncc2-c2ccncc2)C1` (stereo not drawn): the cytotoxicity at 10 µM was -23.4%.

With `Cc1ccc(CC(=O)N2CCCC(c3n[nH]c4nccnc34)C2)cc1` (stereo not drawn), the cytotoxicity at 10 µM is -22.2%.

On to `Cc1ccc(S(=O)(=O)N2C[C@@H]3C[C@@H](NC(=O)C(C)(C)C)[C@@H]3C2)cc1`, for which the cytotoxicity at 10 µM is -3.81%.

For `CN(Cc1ccc(F)cc1)Cc1cc2c(cc1Br)OCCO2`, the cytotoxicity at 10 µM is -138%.

As for `Cc1ccc(F)c(S(=O)(=O)NCCc2nnc[nH]2)c1`, the cytotoxicity at 10 µM amounted to 3.16%.

In the case of `COc1ccc(C2CCCN2C(=O)c2ccc(=O)n(C)c2)cc1OC` (stereo not drawn), the cytotoxicity at 10 µM amounted to 11.3%.

Regarding `Cc1cnc(CN2CCCC(c3nc4ccccc4n3C(C)C)C2)o1` (stereo not drawn), the cytotoxicity at 10 µM was -8.14%.

With `CCn1c(CNC(=O)Nc2nc(C)c(C)o2)nc2ccccc21`, the cytotoxicity at 10 µM is -5.3%.

Regarding `CNS(=O)(=O)c1ccc(CNC(=O)N(C)C(C)COC)cc1` (stereo not drawn), the cytotoxicity at 10 µM is -5.12%.

For the compound `CC(C)C(=O)N1CC[C@H]2N(C)CC[C@@]2(C(=O)Nc2ccccc2)CC1`, the cytotoxicity at 10 µM is -107%.

`CCN1CCO[C@@H]2CN(C(=O)NCc3ccccc3)CC[C@@H]2C1`: the cytotoxicity at 10 µM is -117%.

Regarding `CN1C(=O)CC(c2ccccc2)C12CCN(c1ncc(F)cn1)CC2` (stereo not drawn), the cytotoxicity at 10 µM was -108%.

As to `COCC(=O)NCc1cc(=O)n2c(n1)CN(Cc1nccs1)CCC2`, the cytotoxicity at 10 µM is -107%.

On to `COCCc1noc(CN2CC(Cc3ccccc3)CC2=O)n1` (stereo not drawn), for which the cytotoxicity at 10 µM is -7.11%.

Take `NC(=O)c1noc(Cn2ncc3ccccc3c2=O)n1`: the cytotoxicity at 10 µM is -1.26%.

For `O=C(NCCc1csc(-c2cccnc2)n1)c1cnn2c1CCCC2`, the cytotoxicity at 10 µM was 3.41%.

Consider `Cc1cc(F)ccc1OC1(C(=O)O)CCN(Cc2nccn2C)CC1`, for which the cytotoxicity at 10 µM is 0.334%.

As for `CCCOCCN1CCc2[nH]c(-c3ccccc3)nc2C1`, the cytotoxicity at 10 µM was -124%.

In the case of `CSc1ncc(C(=O)N2CCN(c3ccccc3C)CC2C)cn1` (stereo not drawn), the cytotoxicity at 10 µM is 0.642%.

On to `Cc1cc(N2CCC3(CCCN(C4CCOCC4)C3=O)C2)ccn1` (stereo not drawn), for which the cytotoxicity at 10 µM is -134%.

`Cc1cc(CN(C)C2CCN(c3cccc(-c4cscn4)c3)CC2)on1`: the cytotoxicity at 10 µM is -0.371%.

Turning to `Cc1ccc(C(=O)N2CC(C)(C)[C@@](C)(O)C2)cc1N1CCNC1=O`, the cytotoxicity at 10 µM was -2.76%.

Regarding `CCn1c(CC2CCNCC2)nn(Cc2ccc(C(=O)NC)o2)c1=O`, the cytotoxicity at 10 µM turned out to be 9.17%.

On to `CCc1c(C)nc(C)nc1N1C[C@@H](CN(C)C)[C@@H](CO)C1`, for which the cytotoxicity at 10 µM is -0.247%.

Consider `CCN1CC(C(=O)NCCn2cccc2)CCC1=O` (stereo not drawn), for which the cytotoxicity at 10 µM is -1.64%.

Take `Cc1ccccc1C1(C(=O)NCCN2CCCC2)CCOCC1`: the cytotoxicity at 10 µM is -7.54%.

Regarding `COc1ccc(C(C)N(C)Cc2c(C3CC3)[nH]c3ncccc23)cc1` (stereo not drawn), the cytotoxicity at 10 µM was -2.45%.

For `Cc1occc1C(=O)N1Cc2nccn2CC(CN(C)C)C1` (stereo not drawn), the cytotoxicity at 10 µM is -97.7%.

In the case of `CCN1C[C@H]2C3(CCN(S(C)(=O)=O)CC3)CC[C@@]2(C(=O)N(C)C)C1`, the cytotoxicity at 10 µM was -107%.

`O=C(O)CN1CCCC2(CCN2Cc2cccc(F)c2)C1` (stereo not drawn): the cytotoxicity at 10 µM is -108%.

With `O=C(c1ccccc1F)N1CCC2(CC1)CC(N1CCCC1)CO2` (stereo not drawn), the cytotoxicity at 10 µM is -120%.

Take `c1cncc(CN2CC[C@H]3O[C@@H](COCC4CC4)CC[C@H]32)c1`: the cytotoxicity at 10 µM is 2.19%.

With `CC(C)c1nc(C(=O)N2C[C@@H]3CC[C@H]2CN(C2CCOCC2)C3)cs1`, the cytotoxicity at 10 µM was determined as 5.31%.

The values are drawn from ChEMBL document CHEMBL4513216, “Probing the Open Global Health Chemical Diversity Library for Multistage-Active Starting Points for Next-Generation Antimalarials” (ACS Infect Dis, 2020).
